The source made the active and inactive calls.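 Rule for the calls, unless noted: active = inhibition above 20% together with a positive visual image hit; inconclusive = visual image hit but inhibition not above 20%; inactive = no visual image hit.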
Assays:
[1] = inhibitors of TNFa-induced NFkB p65 translocation, primary screen, imaging, HUVEC, MLSMR starter and 10KST1 sets (AID 438); settings: HUVEC TNFa-induced p65 nuclear translocation; cell count: measured here: nuclei count (cytotoxicity indicator), at 2.08 µM; inhibition: at 2 µM, stronger effect = higher value, 0% TNFa-plus-vehicle, 100% no-TNFa wells;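 note: compound added about 3h40 before a 20 min TNFalpha stimulation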;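 for inhibition: signal is the nuclear over cytoplasmic p65 intensity ratio per well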
[2] = inhibitors of mutant huntingtin aggregation, primary screen, imaging, exon1htt(103Q)mCFP cells, high-content imaging (AID 483;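 active = visual image review flags a hit and inhibition of aggregation exceeds 20%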;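 note: compound exposure lasted 3 days before fixation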;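 for nuclei count: percent of the per-plate median nuclei count of sample wells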); settings: exon1htt(103Q)mCFP cell line, aggregate imaging, at 2 µM; inhibition of aggregation: stronger effect = higher value; nuclei count: measured here: cell count, toxicity
[3] = inhibitors of E-selectin induction by TNFa, primary screen, imaging, HUVEC, immunofluorescence, MLSMR starter and 10KST1 sets (AID 487;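 active = visually confirmed hit in the image check and inhibition above 20%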;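 for inhibition: signal is fraction of cell area covered by stained E-selectin grains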;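 for nuclei count: 100% = median nuclei count of all wells on the same plate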); settings: HUVEC TNFalpha-induced E-selectin immunofluorescence imaging, at 2 µM; inhibition: stronger effect = higher value; nuclei count: measured here: cell number, toxicity
[4] = molecular target: Voltage-gated potassium channel subunit beta-2 (Rattus norvegicus) (UniProt P62483); assay: KvBeta enzyme negative modulators, primary screen, biochemical, NADPH fluorescence (AID 622;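 active = fluorescence slope higher than the sample average by over 3 SD, cut at about -0.22 in these data, passing the limit was not always enough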;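 note: slope of raw intensity against log time taken from 70 to 1610 s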); settings: recombinant KvBeta, 4-cyanobenzaldehyde reduction, at 10 µM, stronger effect = higher value
[5] = molecular target: Voltage-gated potassium channel subunit beta-2 (Rattus norvegicus) (UniProt P62483); assay: KvBeta positive modulators, primary screen, biochemical, NADPH fluorescence (AID 623;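 active = NADPH fluorescence slope more negative than the mean of all samples by about 3 SD, 99.7% confidence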;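 note: fluorescence intensity change per second fitted from 20 to 320 s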); settings: Recombinant KvBeta, NADPH fluorescence decrease slope, 10 min; at 10 µM; stronger effect = lower value
[6] = molecular target: Muscarinic acetylcholine receptor M4 (Homo sapiens) (UniProt P08173); assay: compounds altering M4/GIRK thallium flux, either direction, primary screen, M4 allosteric agonist project, cell-based, HEK293 M4/GIRK, BTC-AM (AID 625;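 active = fluorescence slope after compound addition differing from the mean of all tested samples at 99.7% confidence, mostly higher but some lower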;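 note: thallium influx through GIRK channels coupled to M4 in HEK293 cells with BTC-AM dye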); settings: at 10 µM, actives lie on both sides
In short: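 System: HEK293 cells with M4 receptor and GIRK channels | Incubation: Cells overnight at 37 °C, BTC-AM loading 1 h, reads 2 min total | Technique: Kinetic BTC-AM fluorescence sampled at 1 Hz, 10 s pre-addition baseline | Measure: Post-addition slope, 15–24 s, of baseline-normalized fluorescence | Control set: Carbachol positive, DMSO negative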

[7] = inhibitors of Sendai virus-induced IRF3 signaling, primary screen, TLR/RLR signaling modifier project, cell-based, Sendai virus stimulus, luciferase, 10K MLSCN set (AID 602276;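 active = inhibition at or above 50% at 10 µM; inactive = inhibition below 50%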;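 note: firefly luciferase from ISG56 promoter only with Renilla not read in this screen; 0% = Sendai virus plus DMSO and 100% = medium plus DMSO without virus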); settings: HEK293 RL24 IRF3 luciferase reporter, at 10 µM, stronger effect = higher value
[8] = inhibitors of poly I:C-induced TLR3 signaling, primary screen, cell-based, poly I:C stimulus, luciferase, 10K MLSCN set (AID 602277;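 active = inhibition of the reporter signal at or above 50%; inactive = inhibition below 50%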); settings: HEK293-TLR3 RL24 IRF3 luciferase reporter, at 10 µM, stronger effect = higher value

Sequence of Muscarinic acetylcholine receptor M4 (Homo sapiens) (P08173 whole entry, looked up): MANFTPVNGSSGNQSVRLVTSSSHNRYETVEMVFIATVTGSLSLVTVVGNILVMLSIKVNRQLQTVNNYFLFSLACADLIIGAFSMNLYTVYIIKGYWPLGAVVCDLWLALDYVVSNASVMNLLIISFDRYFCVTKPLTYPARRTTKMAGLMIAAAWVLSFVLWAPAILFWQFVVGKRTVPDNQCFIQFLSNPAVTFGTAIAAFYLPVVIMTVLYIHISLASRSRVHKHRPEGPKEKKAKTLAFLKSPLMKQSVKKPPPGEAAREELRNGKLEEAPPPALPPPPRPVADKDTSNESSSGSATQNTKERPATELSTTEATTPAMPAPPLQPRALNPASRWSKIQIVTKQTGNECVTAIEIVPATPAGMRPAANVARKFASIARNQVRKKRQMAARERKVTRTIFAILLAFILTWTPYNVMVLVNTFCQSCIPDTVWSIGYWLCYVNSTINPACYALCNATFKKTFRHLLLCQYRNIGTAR
Sequence of Voltage-gated potassium channel subunit beta-2 (Rattus norvegicus) (P62483 whole entry, looked up): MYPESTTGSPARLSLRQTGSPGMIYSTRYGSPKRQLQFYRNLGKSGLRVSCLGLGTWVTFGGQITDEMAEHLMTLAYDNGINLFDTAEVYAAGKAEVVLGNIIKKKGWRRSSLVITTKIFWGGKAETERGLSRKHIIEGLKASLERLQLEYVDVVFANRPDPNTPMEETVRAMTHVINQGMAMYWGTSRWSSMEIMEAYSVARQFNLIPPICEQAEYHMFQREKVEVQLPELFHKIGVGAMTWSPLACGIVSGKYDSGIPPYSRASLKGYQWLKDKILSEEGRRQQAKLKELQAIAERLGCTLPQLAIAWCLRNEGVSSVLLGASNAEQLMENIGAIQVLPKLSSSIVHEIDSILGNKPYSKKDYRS

| SMILES | cell count [1] | inhibition [1] | inhibition of aggregation [2] | nuclei count [2] | inhibition [3] | nuclei count [3] | fluorescence slope [4] | NADPH fluorescence slope [5] | fluorescence slope [6] | inhibition [7] | inhibition [8] |
| --- | --- | --- | --- | --- | --- | --- | --- | --- | --- | --- | --- |
| CCOC(=O)c1ccc(NC(=O)NC(C)C2CCCO2)cc1 (stereo not drawn) | 352 | -12.3% (inactive) | -23.9% (inactive) | 101% | -94.9% (inactive) | 86.6% | -0.462 (inactive) | 2e-05 (inactive) | 0.00652 (inactive) | -13% (inactive) | 98.6% (active) |
| c1ccc(CC2CCN(Cc3nc(-c4ccccc4)no3)CC2)cc1 | 229 | 4.2% (inactive) | -5.2% (inactive) | 81.6% | -139% (inactive) | 124% | -0.456 (inactive) | -1.9e-05 (inactive) | 0.00542 (inactive) | 5.55% (inactive) | -19% (inactive) |
| Cc1c(C(=O)OC(C)C)[nH]c2c1C(=O)CCC2 | 437 | -3.5% (inactive) | 15.4% (inactive) | 86.8% | 54.6% (inactive) | 99% | -0.592 (inactive) | -3.8e-05 (inactive) | 0.00589 (inactive) | -15.8% (inactive) | -50.8% (inactive) |
| Cc1nc(NCc2ccccn2)c2ccccc2n1 | 416 | -13.6% (inactive) | 13% (inactive) | 69.7% | -49.1% (inactive) | 121% | -0.572 (inactive) | -4.7e-05 (inactive) | 0.00634 (inactive) | 4.35% (inactive) | -44.1% (inactive) |
| COc1ccc(NC(=O)Cn2nnc(-c3ccccc3N)n2)cc1OC | 656 | -6.1% (inactive) | 19.9% (inactive) | 100% | -51.2% (inactive) | 121% | -0.595 (inactive) | 1e-05 (inactive) | 0.00531 (inactive) | 17.6% (inactive) | 14.6% (inactive) |
| CCOc1ccc(CN2CCN(c3cc(C)nc4c5c(C)cc(C)nc5nn34)CC2)cc1 | 361 | -7.1% (inactive) | 5% (inactive) | 108% | 1.9% (inactive) | 114% | -0.385 (inactive) | 1.9e-05 (inactive) | 0.00419 (inactive) | 11.7% (inactive) | 22.8% (inactive) |
| COc1nc2ccc(C)cc2cc1-c1noc(-c2cccnc2)n1 | 243 | -0.9% (inactive) | 3.8% (inactive) | 62.9% | -71.7% (inactive) | 109% | -0.456 (inactive) | 3.8e-06 (inactive) | 0.0055 (inactive) | 6.17% (inactive) | -7.44% (inactive) |
| CCCCOC(=O)CSc1nc2c(cc1C#N)C(=O)CC(C)(C)C2 | 531 | 6.7% (inactive) | -21.3% (inactive) | 98.4% | 37.8% (inactive) | 96.9% | -0.447 (inactive) | -0.000295 (inactive) | 0.00537 (inactive) | -23.7% (inactive) | -55.1% (inactive) |
| Cc1ccc(-c2nnc(-c3ccc(Br)cc3)o2)o1 | 454 | 0.5% (inactive) | -10.6% (inactive) | 116% | -31.4% (inactive) | 102% | -0.389 (inactive) | -3e-05 (inactive) | 0.00923 (inactive) | -38.9% (inactive) | -108% (inactive) |
| COc1nc(N2CCOCC2)nc(-n2cccc2)n1 | 534 | -4.1% (inactive) | 3% (inactive) | 99.6% | 52.3% (inactive) | 80.1% | -0.547 (inactive) | -7.1e-05 (inactive) | 0.00492 (inactive) | 2.29% (inactive) | 4.71% (inactive) |
| COc1ccc(-c2noc(CCC(=O)NCCCN3CCC(Cc4ccccc4)CC3)n2)cc1 | 335 | 7.8% (inactive) | 2% (inactive) | 94% | -46.3% (inactive) | 108% | -0.547 (inactive) | -2.4e-05 (inactive) | 0.00434 (inactive) | 3.44% (inactive) | -1.77% (inactive) |
| COc1cc(NC(=O)Cc2nn(C)c(=O)c3ccccc23)cc(OC)c1 | 693 | -14.8% (inactive) | -21.4% (inactive) | 106% | -39% (inactive) | 108% | -0.585 (inactive) | -4.8e-05 (inactive) | 0.00514 (inactive) | -12.7% (inactive) | -56.4% (inactive) |
| COCCn1c(=O)[nH]c2cc(C(=O)NCc3cccnc3)ccc2c1=O | 744 | 3.8% (inactive) | 7.4% (inactive) | 93.8% | 56.4% (active) | 102% | -0.302 (inactive) | -4.8e-05 (inactive) | 0.00755 (inactive) | 10.8% (inactive) | 13.4% (inactive) |
| CCOC(=O)N1CCN(c2cc3[nH]c(=S)[nH]c3cc2F)CC1 | 792 | 0% (inactive) | -5.7% (inactive) | 104% | -135% (inactive) | 136% | -0.525 (inactive) | -2.4e-05 (inactive) | 0.00501 (inactive) | 17.8% (inactive) | 20.8% (inactive) |
| c1cnn(-c2cc(N3CCOCC3)ncn2)c1 | 301 | -5% (inactive) | 20.4% (inactive) | 85.2% | 2.8% (inactive) | 101% | -0.5 (inactive) | 7.1e-05 (inactive) | 0.0047 (inactive) | -15.2% (inactive) | -21.2% (inactive) |
| CC(=O)Nc1ccc(NC2=CC(=O)CC(C)(C)C2)cc1 | 424 | 1% (inactive) | 14% (inactive) | 107% | -60% (inactive) | 119% | -0.541 (inactive) | -5.8e-05 (inactive) | 0.00709 (inactive) | 18.6% (inactive) | 17.5% (inactive) |
| Cc1ncoc1C(=O)Nc1ccccc1C(N)=O | 408 | 3.5% (inactive) | 11.4% (inactive) | 102% | -2.5% (inactive) | 108% | -0.243 (inactive) | -1.8e-07 (inactive) | 0.00516 (inactive) | 1.59% (inactive) | -3.92% (inactive) |
| Cc1cc(C(=O)CSCc2nnc3n(CCC(C)C)c(=O)c4ccccc4n23)c(C)n1C | 284 | -11.2% (inactive) | -1.8% (inactive) | 94.2% | -26.1% (inactive) | 88.8% | -0.558 (inactive) | 3.1e-06 (inactive) | 0.00507 (inactive) | 14.8% (inactive) | 26.1% (inactive) |
| CC1(C)CC(=O)C2=C(C1)N(Cc1ccco1)C(=O)C2(NC(=O)C1CCCCC1)C(F)(F)F (stereo not drawn) | 670 | -2.6% (inactive) | 9.8% (inactive) | 111% | -51% (inactive) | 116% | -0.453 (inactive) | -6.1e-05 (inactive) | 0.00581 (inactive) | 16.7% (inactive) | 21.1% (inactive) |
| O=C(N1CCCCCC1)N1CCN(C(=O)N2CCOCC2)CC1 | 437 | -13.3% (inactive) | 7.7% (inactive) | 99.6% | -24.8% (inactive) | 134% | -0.563 (inactive) | -1.7e-05 (inactive) | 0.00574 (inactive) | 3.08% (inactive) | -6.18% (inactive) |
| COc1ccc(N2C(=O)C3CCCN3C2c2ccc(F)cc2)cc1Cl (stereo not drawn) | 412 | -2.7% (inactive) | -12.9% (inactive) | 101% | 18.5% (inactive) | 89.1% | -0.538 (inactive) | -1.5e-05 (inactive) | 0.00539 (inactive) | 7.49% (inactive) | 14.6% (inactive) |
| CCCN(CCC)S(=O)(=O)c1ccc(C(=O)Nc2nnc(-c3cccc(OC)c3)o2)cc1 | 345 | 1.4% (inactive) | 13.6% (inactive) | 92.5% | 38.1% (inactive) | 107% | -0.5 (inactive) | -0.000148 (inactive) | 0.0064 (inactive) | 27.3% (inactive) | 23.2% (inactive) |
| CC(C)(C)C(=O)N=C1SC2CS(=O)(=O)CC2N1c1ccc2c(c1)OCO2 (stereo not drawn) | 454 | 5.8% (inactive) | 2% (inactive) | 96.6% | 6.6% (inactive) | 132% | -0.546 (inactive) | -4.1e-05 (inactive) | 0.0052 (inactive) | -0.393% (inactive) | 7.75% (inactive) |
| COc1ccccc1NC(=O)N1c2ccc(F)cc2CCC1C (stereo not drawn) | 407 | -2.5% (inactive) | 2.1% (inactive) | 108% | -58.6% (inactive) | 111% | -0.567 (inactive) | -5e-06 (inactive) | 0.00635 (inactive) | 16.7% (inactive) | 24.1% (inactive) |
| Cc1occc1C(=O)Nc1cccc2ccccc12 | 670 | 5.2% (inactive) | 16.6% (inactive) | 97.2% | -185% (inactive) | 100% | -0.546 (inactive) | 7.3e-06 (inactive) | 0.00507 (inactive) | -27.7% (inactive) | -86.3% (inactive) |
| O=C(Nc1nncs1)c1ccccc1NS(=O)(=O)c1cccs1 | 326 | 21.9% (inactive) | 5.1% (inactive) | 111% | -44.6% (inactive) | 108% | -0.0751 (inactive) | -1.1e-05 (inactive) | 0.00575 (inactive) | -6.81% (inactive) | -4.84% (inactive) |
| Cc1ccc2c(c1)-c1cc(C)nn1C(c1ccc3c(c1)OCO3)N2 (stereo not drawn) | 651 | 4.2% (inactive) | 16% (inactive) | 99.1% | -7.1% (inactive) | 130% | -0.568 (inactive) | -2.2e-05 (inactive) | 0.00558 (inactive) | -4.39% (inactive) | -18.6% (inactive) |
| O=C(CCCn1c(=S)[nH]c2ccccc2c1=O)N1CCCCC1 | 452 | -6.2% (inactive) | 6.5% (inactive) | 123% | 1.4% (inactive) | 106% | -0.451 (inactive) | 2.5e-05 (inactive) | 0.00588 (inactive) | -0.408% (inactive) | 6.14% (inactive) |

From PubChem BioAssay
